Assay results collected from several papers.
Lines come from different studies, so protocols differ.
Target: Serine/threonine-protein kinase Sgk2 (SGK2, Homo sapiens, UniProt Q9HBY8)
Residues used in one study (Q9HBY8 1-367): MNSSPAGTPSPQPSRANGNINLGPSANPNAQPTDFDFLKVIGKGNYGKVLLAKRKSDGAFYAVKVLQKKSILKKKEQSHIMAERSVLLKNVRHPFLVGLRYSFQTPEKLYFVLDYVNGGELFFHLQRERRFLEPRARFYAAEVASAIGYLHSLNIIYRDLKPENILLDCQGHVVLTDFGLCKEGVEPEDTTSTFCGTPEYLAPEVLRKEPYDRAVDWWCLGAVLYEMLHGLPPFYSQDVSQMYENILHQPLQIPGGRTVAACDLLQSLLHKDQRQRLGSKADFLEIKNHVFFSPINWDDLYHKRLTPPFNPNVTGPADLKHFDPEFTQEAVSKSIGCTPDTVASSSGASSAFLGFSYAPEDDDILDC

SMILES | test | setting | measurement | result
Cn1cnc(Br)c1C1=CN(c2ncnc3[nH]cnc23)CCS1 | enzyme activity, inhibitor, radiometric | 2 µM | inhibition | 82.2%
CC(C)(C)c1nc(-c2cccc(NS(=O)(=O)c3c(F)cccc3F)c2F)c(-c2ccnc(N)n2)s1 | enzyme activity, inhibitor, radiometric | 1 µM | remaining activity | 101%
CNC(=O)Nc1ccc2c(c1)CC[C@@]21OC(=O)N(CC(=O)N(Cc2ccc(F)cc2)[C@@H](C)C(F)(F)F)C1=O | cell-free assay, competition with immobilised ligand | 1 µM | remaining binding | 100%
CNC(=O)c1cc(Oc2ccc(NC(=O)Nc3ccc(Cl)c(C(F)(F)F)c3)cc2)ccn1 | enzyme activity, inhibitor | 10 µM | inhibition | -2%
COc1cc2ncnc(Nc3ccc(Oc4ccccc4)cc3C)c2cc1OC | enzyme activity, inhibitor | 1 µM | inhibition | -4%
CCC(=N\O)/C(C)=C/c1ccc(F)cc1 | cell-free assay, competition with immobilised ligand | 1 µM | remaining binding | 78%
O=C(Nc1cnn(-c2csc(C(=O)NC3COC3)c2)c1)Nc1ccccc1Cl | enzyme activity, inhibitor | 5 µM | remaining activity | 101%
Cc1cnc(NC2CCOCC2)nc1-n1cnc(C(=O)NC(CN)c2cc(F)cc(Cl)c2)c1 (stereo not drawn) | enzyme activity, inhibitor, radiometric | 1 µM | remaining activity | 25%
O=C1NC(=O)c2cc(Nc3ccc(F)cc3)c(Nc3ccc(F)cc3)cc21 | cell-free assay | 0.5 µM | remaining signal | 99.7%
Nc1c(C(=O)NCc2ccc(C(=O)NCCCC3CCCCC3)cc2)cnn1-c1ccccc1 | cell-free assay, competition with immobilised ligand | 0.1 µM | remaining binding | 72%
COc1cc(Cl)c(C(=O)N[C@@H](CN[C@H]2CC[C@@H](N)CC2)Cc2ccc(C#N)cc2)cc1-c1ccc(CN[C@H](C)c2ccc(C)cc2)o1 | enzyme activity, inhibitor | 1 µM | remaining activity | 82%
CSc1cccnc1N1CCN(Cc2nc3ccccc3[nH]2)CC1 | cell-free assay, competition with immobilised ligand | 1 µM | remaining binding | 81%
Cc1ccc(Nc2nccc(N(C)c3ccc4c(C)n(C)nc4c3)n2)cc1S(N)(=O)=O | enzyme activity, inhibitor | 0.3 µM | inhibition | 5%
CCCOc1ccc(OC)c(F)c1C(=O)c1ccc(C(=O)N[C@@H]2CNC[C@H]2NC(=O)c2ccc3[nH]ncc3c2)cc1 | enzyme activity, inhibitor | 10 µM | remaining activity | 1%
NS(=O)(=O)c1cc(NC(=O)C2(c3ccccc3Cl)CC2)ccc1Oc1cccc(Cl)c1 | cell-free assay, competition with immobilised ligand | 1 µM | remaining binding | 100%
CCN(CC)CCNC(=O)c1c(C)[nH]c(/C=C2\C(=O)Nc3ccc(F)cc32)c1C | enzyme activity, inhibitor | 0.3 µM | inhibition | 4%
CN1CC(Oc2cnc(C#N)cc2-c2ccn3nc(NC(=O)C4CC4)cc3c2)C1 | enzyme activity, inhibitor | 1 µM | inhibition | -2%
O=C1CCc2cc(Nc3cc(OC4CCOCC4)c([N+](=O)[O-])cc3Cl)ccc2N1 | cell-free assay, competition with immobilised ligand | 1 µM | remaining binding | 80%
Cc1ccc(NC(=O)c2ccc(C)c(C(F)(F)F)c2)cc1C#Cc1nn(C2CCC(O)CC2)c2ncnc(N)c12 (stereo not drawn) | cell-free assay | 10 µM | remaining signal | 97%
O=C1Nc2ccc(Cl)cc2C1=Cc1cc(Cl)c(O)c(Cl)c1 | cell-free assay | 0.5 µM | remaining signal | 89.2%
CCN(CC)c1ccc(C2=NNC(=O)CC2C)cc1[N+](=O)[O-] (stereo not drawn) | enzyme activity, inhibitor | 10 µM | remaining activity | 104%
